High-throughput results from PubChem BioAssay.
Shown are actives, neighbours in structure and some others; about 2.2% of the full set was active somewhere.
HKDC1 inhibitor: inhibitors of human hexokinase HKDC1; 0.16% of 340,000 active; inhibition, % at 20 µM; AID 493160; Q2TB90; recombinant HKDC1, G6PDH/diaphorase resazurin coupled fluorescence;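 active = inhibition above about 35% when tested at 20 µM, limit read from the data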;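 note: plate controls were DMSO wells with enzyme for no effect and DMSO wells lacking enzyme for full effect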
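Test system: recombinant HKDC1 (HK5) hexokinase enzyme, produced in-house / Doses: 20 µM test compound, 1% DMSO / Timing: 90 min, room temperature / Detection: G6PDH/diaphorase-coupled fluorescence, 1 mM NADP, 100 µM resazurin, 525/613 nm / Control set: DMSO wells with and without enzyme mix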
ABHD5 PLIN5 PPI: ABHD5-PLIN5 protein interaction inhibition; 0.78% of 360,000 active; Q00G26+Q8WTS1; inhibition, % at 4 µM; Split G. princeps luciferase complementation, luminescence, 4 h;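 active = inhibition above the mean inhibition across every tested compound plus 3 SD, cut at about 22% in these data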;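 note: 0% = DMSO only wells and the 100% control is not disclosed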
PfG6PD inh: PfG6PD (Plasmodium falciparum) enzyme inhibition; inhibition, % at 20 µM; AID 504690; PfGluPho enzyme, NADPH resazurin-diaphorase fluorescence; 0.78% of 350,000 active;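 active = inhibition reaching at least a set limit at 20 µM in the primary screen, cut at about 59% in these data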;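 note: 0% = DMSO wells with substrate and 100% = DMSO wells lacking glucose-6-phosphate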
Granule exo inh: lytic granule exocytosis inhibition. TALL-104 LAMP-1 surface exposure, flow cytometry; cells stimulated with thapsigargin and PMA. inhibition, % at 10 µM. 0.66% of 360,000 active;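 active = inhibition above about 55%, limit read from the data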
ABHD5-PLIN5 conf: ABHD5-PLIN5 interaction inhibition, confirmed; shares compounds with ABHD5 PLIN5 PPI; biochemical ABHD5-PLIN5 interaction, luminescence; inhibition, % at 4 µM; 67% of 2,200 active; AID 651612; in the data active = inhibition above about 23%;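 note: 0% = DMSO vehicle wells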
HNF4 split-luc: active in HNF4 split-luciferase counter-screen for ABHD5-PLIN5 inhibitors; 77% of 2,200 active; shares compounds with ABHD5 PLIN5 PPI; HNF4 dimerization, luminescence, biochemical; inhibition, % at 4 µM;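 active = mean inhibition across replicate wells exceeding the computed hit threshold, cut at about 13% in these data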;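 note: light from luciferase halves that rejoin when HNF4 fusion proteins dimerize; 0% = DMSO only wells and the 100% control is not given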
Target sequence (P41235 whole entry, looked up, the tested form may be a part): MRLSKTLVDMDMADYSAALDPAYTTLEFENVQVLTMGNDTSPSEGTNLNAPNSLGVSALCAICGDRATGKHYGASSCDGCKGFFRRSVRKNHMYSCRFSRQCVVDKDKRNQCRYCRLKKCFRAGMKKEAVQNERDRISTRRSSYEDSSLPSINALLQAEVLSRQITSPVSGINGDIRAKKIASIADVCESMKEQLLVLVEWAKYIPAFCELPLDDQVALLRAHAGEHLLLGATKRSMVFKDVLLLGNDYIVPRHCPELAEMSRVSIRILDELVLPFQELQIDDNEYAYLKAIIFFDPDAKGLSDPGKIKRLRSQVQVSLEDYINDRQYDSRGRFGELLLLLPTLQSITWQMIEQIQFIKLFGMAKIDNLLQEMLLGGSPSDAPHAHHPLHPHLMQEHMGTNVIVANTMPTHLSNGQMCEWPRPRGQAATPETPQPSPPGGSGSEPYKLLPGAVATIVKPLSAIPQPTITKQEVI
The depositor's hits bear a star; ? = inconclusive; . = no result given.

SMILES	HKDC1 inhibitor	ABHD5 PLIN5 PPI	PfG6PD inh	Granule exo inh	ABHD5-PLIN5 conf	HNF4 split-luc
O=C(CCc1nnc2ccc(NCc3ccco3)nn12)Nc1ccccn1	1	12	12	-5	.	.
O=C(NCc1cccnc1)/C(=C/c1ccc(-c2ccc(Cl)cc2)o1)S(=O)(=O)c1ccccc1	11	80*	2	87*	97*	88*
CC(C)(C)NC(=O)C(c1cc2ccccc2o1)n1c(=O)c(-c2ccco2)nc2ccccc21 (stereo not given)	.	79*	.	11	84*	16*
Cn1cnnc1Sc1ccc(/C=C/C(=O)c2ccc(O)cc2)cc1[N+](=O)[O-]	14	64*	15	-2	87*	87*
COc1ccc(Cl)cc1C(=O)NNC(=O)c1ccc(F)c(S(=O)(=O)N2CCOCC2)c1	-5	-5	13	-12	.	.
CCC(C)(C)NC(=O)c1ccc(Sc2nncn2C)c([N+](=O)[O-])c1	2	3	-12	-1	.	.
CN(C(=O)CSc1nnc(-c2ccncc2)n1Cc1ccccc1)C1CCS(=O)(=O)C1 (stereo not given)	.	2	.	2	.	.
COc1ccc2c(c1)C(=O)N(c1ccccc1)C(=O)C2	-2	-6	-13	-1	.	.
C=C(CCC(=O)c1ccccc1)C(=O)c1ccccc1	17	32*	-5	?	68*	67*
Cc1ccc(C(=O)NNC(=O)C(NC(=O)c2cccc(C)c2)C(C)C)cc1 (stereo not given)	-7	-8	7	26	.	.
O=C(CCNC(=O)c1ccc(Br)cc1)NCC1COc2ccccc2O1 (stereo not given)	1	3	-5	-1	.	.
CN1CCN(CC#CCn2c3ccccc3c3ccccc32)CC1	8	23*	9	2	12	1
Cc1ccc(S(=O)(=O)N2C[C@H]3n4c(=O)ccc(=O)n4C[C@H](OC(=O)NCc4ccco4)[C@@]3(O)C2)cc1	.	8	18	-4	.	.
COc1ccccc1N1CCN(Cc2cc(Br)c(O)c3ncccc23)CC1	-27	25*	-4	1	14	14*
CCCCC(=O)Nc1cccc(C(=O)Nc2ccccc2C(=O)O)c1	1	95*	-6	-3	3	1
Cc1cc(=O)oc2c(C(=O)/C=C\c3cccs3)c(O)ccc12	10	39*	6	-2	39*	45*
O=C(CCNC(=O)c1ccc(Br)cc1)NCCCN1CCCC1=O	-7	10	13	5	.	.
O=c1[nH][nH]c2c1[C@H](c1ccccc1)O[C@H](C1CCCCC1)C2	.	31*	.	4	34*	44*
C[C@]12c3[nH]c4cc(-c5ccco5)ccc4c3CCN1C(=O)[C@@H](CC(=O)NCCc1ccccn1)C[C@@H]2C(=O)N1CCCCC1	1	42*	18	-5	8	24*
CC(C)N1C/C(=C/c2cccnc2)C(=O)/C(=C/c2cccnc2)C1	-4	41*	17	2	86*	67*
CCCc1nnc(NC(=O)c2nc(S(=O)(=O)Cc3cccc(C)c3)ncc2Cl)s1	7	28*	-18	28	74*	42*
COc1ccccc1N1CCNC(C)C1=O (stereo not given)	2	57*	-1	-2	7	15*
O=C(/C=C/Nc1ccccc1)c1ccccc1	3	0	14	-7	.	.
O=C(Cn1cnnn1)NC1CCCN(Cc2ccccc2F)C1 (stereo not given)	4	7	5	2	.	.
O=C(/C=C/c1ccc(-c2ccccc2[N+](=O)[O-])o1)c1ccc(F)cc1	9	29*	42	80*	43*	33*
SMILES	HKDC1 inhibitor	ABHD5 PLIN5 PPI	PfG6PD inh	Granule exo inh	ABHD5-PLIN5 conf	HNF4 split-luc
O=C(Nc1ccc(Cl)cc1)Nc1ccccc1Sc1ncc([N+](=O)[O-])s1	-8	-19	47	11	.	.
CC1CCN(CCc2nc3cc(NC(=O)COc4ccc(Cl)cc4)ccc3n2C)CC1	-3	23*	1	24	8	4
O=S(=O)(Nc1ccc2c3c(cccc13)CC2)c1ccccc1	.	-7	53	27	.	.
Cc1cc(C)nc(NNS(=O)(=O)c2ccc(F)c(Cl)c2)n1	-4	-19	33	-2	.	.
O=c1[nH]c(=S)[nH]c2c1C(c1ccc(Cl)cc1)OC(C1CCCCC1)C2 (stereo not given)	.	-9	.	-2	.	.
COc1ccc(NCc2nc3ccccc3n2CCOc2ccccc2)cc1	11	29*	23	27	6	2
CC(NC(=O)c1ccco1)c1ccc(-n2ccnc2)cc1 (stereo not given)	0	0	-13	12	.	.
O=C1C[C@@H]2c3c(cccc3CN1Cc1ccc(Br)cc1)C[C@@H](O)[C@H]2O	-6	7	-12	0	.	.
O=C(COC(=O)CCC(=O)c1ccc(Cl)cc1)NCc1ccco1	1	25*	-2	5	11	7
COc1cccc(-c2nnc(SCC(=O)NCc3ccc4c(c3)OCO4)n2Cc2ccco2)c1	5	28*	0	5	6	10
Cc1ccc(Cl)c(NC(=O)COC(=O)CNS(=O)(=O)/C=C/c2ccccc2)c1Cl	-8	44*	-2	0	3	6
COc1ccc(NC(=O)CN(C)C(=O)c2ccc(NS(=O)(=O)c3cccc([N+](=O)[O-])c3)cc2)cc1	-10	5	-15	2	.	.
O=C(/C(=C/O)N=Nc1ccc(Cl)cc1)c1ccncc1	8	38*	2	2	38*	-7
COC(=O)c1ccc(CNC(=O)c2ccc3c(c2)S(=O)(=O)N=C2CCCCCN23)cc1	3	4	-4	14	.	.
O=Cc1[nH]c2ccccc2c1N(C(=O)CCl)c1ccc([N+](=O)[O-])cc1	22	2	8	2	.	.
O=C(C=C=Nc1ccccc1)C(=O)N=C=Cc1ccccc1	6	73*	-18	38	96*	99*
CN1CCN(CC(O)Cn2c3ccccc3c3ccccc32)CC1 (stereo not given)	0	0	6	16	.	.
N=c1c(S(=O)(=O)c2ccccc2)cc2c(=O)n3ccccc3nc2n1C1CCCCC1	-2	-2	14	0	.	.
Cc1cc(C=O)c(C)n1-c1cccc(C(=O)O)c1	-9	-5	18	-2	.	.
C/C(=N\NC(=O)c1nnn(-c2nonc2N)c1-c1ccccc1)c1ccco1	-6	-2	-6	-1	.	.
CCOc1cc(/C=N/O)cc(Br)c1OCC	0	-9	2	7	.	.
C[C@@H]1CCCCO[C@@H](CN(C)S(C)(=O)=O)[C@@H](C)CN([C@H](C)CO)C(=O)c2cc(N(C)C)ccc2O1	.	1	33	-3	.	.
O=c1[nH]c(/C=C\c2cccc(Cl)c2)nc(O)c1[N+](=O)[O-]	13	51*	-3	2	88*	75*
